# Experimental data as given in the RNAGym collection of RNA variant scans (doi:10.1126/science.aae0568).
# Fewer inactive variants are shown than the library holds.
# B1: tRNA (parent)
# chain: GUUCCGUUGGCGUAAUGGUAACGCGUCUCCCUCCUAAGGAGAAGACUGCGGGUUCGAGUCCCGUACGGAACG
# Variants of: B1
# Experiment: yeast fitness relative to wild type (ratio to wild type); higher = fitter; tRNA-Arg(CCU), competitive growth, 37 C, YPD
# Method in brief: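 Changes in genotype frequencies gave Darwinian fitness relative to wild type. Frequencies were read by 100-nucleotide paired-end sequencing of gene amplicons before and after pooled Saccharomyces cerevisiae strains, carrying tRNA-Arg(CCU) gene variants at the native locus, were competed in YPD at 37°C for 24 hours in six replicates. A genotype was kept only with ≥ 100 starting reads, and estimates < 0.5 were set to 0.5.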
row,Variant,yeast fitness
1,U13C A37U C62A,≤ 0.5
2,U13A A21C C29U C66A,≤ 0.5
3,U13A C27G A42U A69U,0.687
4,U13A C24A,0.624
5,U13A C24U,0.795
6,U13A C22G C24G A36U A40C A45G C66A,≤ 0.5
7,U13A C33G,0.741
8,U13A C31A A42G G67A A69U,≤ 0.5
9,U13C A21G A42U A57U C62U,≤ 0.5
10,U13A U28A,0.772
11,U13A A21C C24A G25C C49U,≤ 0.5
12,U13A A57G A69C,0.503
13,U13C A15U C61U A65C,≤ 0.5
14,U13A C29U A40C,0.54
15,U13C A21G,1.09
16,U13A C27U G44C,0.637
17,U13A A65U A69C,≤ 0.5
18,U13A C24U C55A G58C,≤ 0.5
19,U13C A20C A42U,0.558
20,U13A A42U,1.03
21,U13C A15G A65C,0.583
22,U13A C66A,0.619
23,U13C A42U,0.923
24,U13C A42C,0.932

row,Variant,yeast fitness
1,U13C A43U C49U,0.716
2,U13A A20U C31G C34U G67U,≤ 0.5
3,U13A G38C A69C,0.524
4,U13A U35A,0.561
5,U13A U35G,0.688
6,U13A C33A A36U G68C,≤ 0.5
7,U13A C61A G68A,≤ 0.5
8,U13A U28C C60A,0.551
9,U13A U32A A37U G41A,≤ 0.5
10,U13A A21C G38A A40U G50C C60G A70G,≤ 0.5
11,U13A A57G,0.792
12,U13A A42C C62A,0.57
13,U13C A36C C55U G68C,≤ 0.5
14,U13A C33G U54A U59A,≤ 0.5
15,U13A C22U A57U,≤ 0.5
16,U13C A36G C62U,0.693
17,U13A G23C U32G C49U A69U,≤ 0.5
18,U13C A15C C46G,≤ 0.5
19,U13C A20U,1.12
20,U13A U28C G56A,0.805
21,U13C A14C C34U G38C G51A A57C C66U,≤ 0.5
22,U13A C29U A40C A69U,≤ 0.5
23,U13A U54C C62U,0.679
24,U13A A40G A42G,≤ 0.5

row,Variant,yeast fitness
1,U13C A37G C60A A65U,≤ 0.5
2,U13A U19C A20U C29G C33G A37G C49U,≤ 0.5
3,U13A C31G A42G,0.699
4,U13A C22G C31G,0.547
5,U13C A45U G63C,≤ 0.5
6,U13A A21G C60G C66G,0.756
7,U13A U28C C33G G38A U64G,≤ 0.5
8,U13C A14G A42C C62G,≤ 0.5
9,U13A A42C A70U,0.671
10,U13A C29G G48C,≤ 0.5
11,U13A G58C A69U,1.04
12,U13A A21C C33U G52A A57G G67U,≤ 0.5
13,U13A U35A A40U G41A A42C,≤ 0.5
14,U13A C34G C61U,≤ 0.5
15,U13A C34U,0.58
16,U13C A20U C62U,0.731
17,U13A C33A A36U,0.544
18,U13C A43U A70C,0.679
19,U13A C49G,1.01
20,U13C A14G C24G,≤ 0.5
21,U13A C22U G51A C62G G63C C66G A69U,≤ 0.5
22,U13A U47A C60A,0.58
23,U13C A43G A45U,0.587
24,U13A A43C A57C,≤ 0.5

row,Variant,yeast fitness
1,U13A U28C U64A,0.718
2,U13C A45G C61G,≤ 0.5
3,U13A C30U C55G G58C G63C C66U,≤ 0.5
4,U13A C22G C24G A36U A40C,0.58
5,U13A A21U C22G C31A G50A,≤ 0.5
6,U13A U16A C24G C33G C62G,≤ 0.5
7,U13A C27G U28A A65U A70U,0.543
8,U13A C24U G41U U47C,≤ 0.5
9,U13C A15G A43U,0.752
10,U13A C55U,0.626
11,U13C A70U,0.945
12,U13C A70G,1.03
13,U13A A21G A57U,0.597
14,U13A C30U U47A U59A C60U C62G,≤ 0.5
15,U13A C22G C24G A36U A40C G51C,0.548
16,U13A G56C A65C,≤ 0.5
17,U13A C29U A42U,0.568
18,U13A C33G A36G C49A,≤ 0.5
19,U13A C33A U54C,≤ 0.5
20,U13C A40G C62G,≤ 0.5
21,U13A U26G C30G C49G,0.501
22,U13C A45C G50U,≤ 0.5
23,U13A U32A C60G,≤ 0.5
24,U13A U54A A69U,0.529

row,Variant,yeast fitness
1,U13A C27U C66U,0.787
2,U13A A37C G56A,≤ 0.5
3,U13A U16A C61G,≤ 0.5
4,U13A C24A G51A C61A A69U,≤ 0.5
5,U13A C46A U64C,0.609
6,U13A G41A U64C A70G,≤ 0.5
7,U13A C33U A42G G52C A65G,≤ 0.5
8,U13A A21C U54G C66U,≤ 0.5
9,U13A A43U,0.855
10,U13A U19A,0.828
11,U13A U35C A36C A37U G50C,≤ 0.5
12,U13A A40G A43C G50A G67C,≤ 0.5
13,U13A U19C C24G G25A G39C A40C G51C,≤ 0.5
14,U13A C60G G67A,≤ 0.5
15,U13C A36U C62G A65G,0.671
16,U13A U32A C62U G63A,≤ 0.5
17,U13A G23A A36C G38A A65G,≤ 0.5
18,U13A G18C C27U A65G,≤ 0.5
19,U13A G50U,0.838
20,U13C A21G U35A C55U A65G,≤ 0.5
21,U13A U28A C30G C46U G56C C61G,≤ 0.5
22,U13A C27U A57G C66U,≤ 0.5
23,U13C A36C G67U,0.637
24,U13A A21C A42G C62A A69U,≤ 0.5

row,Variant,yeast fitness
1,U13A C33G C55A,≤ 0.5
2,U13A U16A C31G C33U G38C G58C C66G,≤ 0.5
3,U13A C24U U59C,0.55
4,U13C A15U C46A A65C,≤ 0.5
5,U13C A42U U47C G51A A70C,≤ 0.5
6,U13C A15G C30A C62G,≤ 0.5
7,U13A C22U U35A C60U C61A,≤ 0.5
8,U13A C61U,0.786
9,U13A C61A,0.706
10,U13A G17C C31A,0.623
11,U13A U16C C34A,≤ 0.5
12,U13A A20U C27U A42G U54C,≤ 0.5
13,U13A G56A C61G A70G,≤ 0.5
14,U13A C24A C60U,≤ 0.5
15,U13A A21C A37G A42G,≤ 0.5
16,U13A G44C,0.94
17,U13C A20C G48C A57G,≤ 0.5
18,U13A G48A G67C,0.608
19,U13C A37U A42U C66A A69C,≤ 0.5
20,U13A G23A G67C,0.535
21,U13A U28C C60G C66G,0.6
22,U13C A21G U28C C31G,0.539
23,U13A C22A C27U A42U,≤ 0.5
24,U13A C31A G44A A57G A65C A70U,≤ 0.5

row,Variant,yeast fitness
1,U13A A36U A45U G52C A57U,≤ 0.5
2,U13C A20G A37G G58A,≤ 0.5
3,U13A U28C G41A G44A,≤ 0.5
4,U13C A69C,0.995
5,U13A G68C,0.762
6,U13A G68A,0.864
7,U13A C27G A40G G41C A69U,1.07
8,U13A C31G C33U A37C A65U,≤ 0.5
9,U13A A37C A43U G50C A57G,≤ 0.5
10,U13A A45G G67U,0.629
11,U13A C27G A45C,0.743
12,U13C A43U C60G,0.546
13,U13A G17A,0.764
14,U13A C34U A40U A65C,≤ 0.5
15,U13A A21U G58C G68C,0.857
16,U13A C61G A70G,0.6
17,U13A C24A C61A A69U,0.505
18,U13C A42G C61G,≤ 0.5
19,U13C A40G G63A G67A,≤ 0.5
20,U13A A45C C60A,≤ 0.5
21,U13A C30U G58C,≤ 0.5
22,U13C A43G G52C,≤ 0.5
23,U13A C31G C46G A69U,0.624
